The values that follow come from article PMC5756105 (Journal of proteome research, 2017).

One test deals with basal hMSCs. As to the kind of experiment: qHTS CellTiter-Glo viability assay in 1536-well format, basal hMSCs. The test is classed as cell-based, human. Conditions: qHTS CTG, basal vs osteogenesis day 1. The method in brief: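 hMSCs were seeded at 500 cells/well directly in basal or osteogenic differentiation medium (osteogenesis day 1 arm) and held 24 h at 37°C/5% CO₂. A LOPAC library was then added at seven concentrations (0.0029–46 μM, 1:5 serial dilutions) for 48 h. ATP was read by CellTiter-Glo luminescence after 30 min at room temperature. IC₅₀ and efficacy came from dose-response curves, with hit cutoffs of efficacy ≥ 50% and IC₅₀ ≤ 20 μM.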

For another test, the system named is hMSCs. As to the kind of experiment: CCK-8 cell viability assay on 96-well plates, basal hMSCs. The format is cell-based, human. Conditions: for reduction in toxicity from basal hMSCs to their osteogenic progenies: basal hMSCs vs OD1-OD6; for IC50: read-out: IC50 hMSC. (Formazan colour is commonly taken as a measure of viable cells.)
Another test concerns hiPSCs. The experiment in a line: CCK-8 cell viability assay on 96-well plates, basal hiPSCs. The format is cell-based, human. As to conditions: for higher sensitivity of hiPSCs compared to basal hMSCs: ratio of IC50, hiPSCs vs basal hMSCs; for IC50: read-out: IC50 hiPSC; for dependency of effects on stages of hepatogenic differentiation of hiPSCs: Phase I-III.
Test [1] has as its system hepatic differentiation Phase III cells. The format is cell-based. Conditions: Homo sapiens, HepA, 48 h, read-out: IC50 Hepa Diff Phase III.
Test [2] deals with hepatic differentiation Phase I cells. The experiment in a line: CCK-8 cell viability assay, hiPSCs at end of hepatogenic differentiation Phase I. The test is classed as cell-based. Conditions: Homo sapiens, HepA, 48 h, read-out: IC50 Hepa Diff Phase I.
The next test concerns hMSC-OD3. As to the kind of experiment: CCK-8 cell viability assay on 96-well plates, hMSCs osteogenesis Day 3. The format is cell-based. Conditions: Homo sapiens, read-out: IC50 hMSC-OD3.
In test [3] the test system is hepatic differentiation Phase II cells. The test is classed as cell-based. Conditions: Homo sapiens, HepA, 48 h, read-out: IC50 Hepa Diff Phase II.
The next test deals with hMSC-OD6. As to the kind of experiment: CCK-8 cell viability assay on 96-well plates, hMSCs osteogenesis Day 6. The format is cell-based. Conditions: Homo sapiens, read-out: IC50 hMSC-OD6.
For a further test, the system named is hMSC-OD1. The experiment in a line: CCK-8 cell viability assay on 96-well plates, hMSCs osteogenesis Day 1. The format is cell-based. As to conditions: Homo sapiens, read-out: IC50 hMSC-OD1.
[4] abbreviates: basal hMSCs, 48-hour treatment, CCK-8, mean ± s.e.m., n=3.
Where [5] appears, read: basal hiPSCs, 48-hour treatment, CCK-8, mean ± s.e.m., n=3.

Where a name gives a salt, the structure may show the parent alone. Read-outs that look alike come from different tables or passages of the source.

One may read the IC50 as the concentration that inhibits the measured activity by half. As to `CC[n+]1c(/C=C/C=C2/N(C)c3ccccc3C2(C)C)sc2ccccc21.[I-]` [AC-93253], the “toxicity to basal hMSCs versus osteogenic hMSCs in primary screening” value in the test on basal hMSCs was “much higher toxicity”. The “reduction in toxicity from basal hMSCs to their osteogenic progenies” value with hMSCs is 3~4 fold. Moreover, the values for the half-inhibitory concentration (IC50) in the test on hMSCs (setting [4]) and in the test on hiPSCs (setting [5]) were 3.94 ± 1.18 µM and 0.09 ± 0.038 µM, respectively. In addition, in the test on hiPSCs, the “higher sensitivity of hiPSCs compared to basal hMSCs” value was “more than 30 times”.
Take `C[C@@]12C(=O)OC(=O)[C@]1(C)[C@H]1CC[C@@H]2O1` [Cantharidin, cantharidin]: the IC50 in the test with hMSCs (Homo sapiens, 48 h) is 1.54 ± 0.5 µM; in [1], 1.12 ± 0.34 µM; in test [2], 2.7 ± 0.49 µM; with hMSC-OD3, 4.95 ± 1.33 µM; in the test with hiPSCs (Homo sapiens, 48 h) it was 4.36 ± 1.4 µM; in test [3], 2.58 ± 0.28 µM. Also, the IC50 came to 6.17 ± 2.55 µM in the test on hMSC-OD6 and 3.98 ± 0.69 µM in the test with hMSC-OD1. In addition, the “reduction in toxicity from basal hMSCs to their osteogenic progenies” value in the test with hMSCs is listed as 3~4 fold. Besides, the “dependency of effects on stages of hepatogenic differentiation of hiPSCs” value in the test on hiPSCs was “not significantly dependent”.
With `CC(=O)[C@]1(O)Cc2c(O)c3c(c(O)c2[C@@H](O[C@H]2C[C@H](N)[C@H](O)[C@H](C)O2)C1)C(=O)c1ccccc1C3=O` [Idarubicin, idarubicin hydrochloride], in the test on hMSCs (hMSCs, basal vs OD6, p<0.001), the “decrease in toxicity from basal to OD6” value was found to be 28 fold. Also, the IC50 with hMSCs (setting [4]) was found to be 0.38 ± 0.074 µM; in test [1], 4.99 ± 1.38 µM; in test [2], 0.07 ± 0.003 µM; with hMSC-OD3, 7.43 ± 4.56 µM; in the test with hiPSCs (Homo sapiens, 48 h), 0.004 ± 0.001 µM; in test [3], 1.25 ± 0.23 µM. Moreover, the 50% inhibitory concentration (IC50) in the test with hMSC-OD6 amounted to 10.8 ± 0.43 µM; in the test on hMSC-OD1 it was 2.96 ± 0.22 µM. Also, the “dependency of effects on stages of hepatogenic differentiation of hiPSCs” value in the test on hiPSCs is listed as “significantly dependent”. In the test on hiPSCs, the “higher sensitivity of hiPSCs compared to basal hMSCs” value is “more than 30 times”.
As for `O=C1C(SCCO)=C(SCCO)C(=O)c2ccccc21` [NSC 95397], in the test on hMSCs (basal hMSCs vs OD1 to OD6), the “differentiation-stage dependency of toxicity on hMSCs” value is reported as “not differentiation-stage dependent”. The results for the concentration for half-maximal inhibition (IC50) with hMSCs (setting [4]) and with hiPSCs (setting [5]) were 6.55 ± 1.76 µM and 6.91 ± 3.01 µM, respectively.
